Assay results as given in ChEMBL document CHEMBL6083235, “Synthesis, evaluation and mechanistic insights of novel IMPDH inhibitors targeting ESKAPEE bacteria” (Eur J Med Chem, 2024).
Activity calls are given as the source filed them. No cut-off for these calls is given here.

Test system: Pseudomonas aeruginosa
Test: Inhibition of Pseudomonas aeruginosa IMPDH delta Bateman domain extracted form Escherichia coli BL21 (DE3)pDIA17 assessed as formation of NADH at 50 uM relative to control
Conditions: not given
Outline: (§1)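 Bateman-domain-deleted IMPDH (E. coli or P. aeruginosa), His-tagged, made in E. coli BL21(DE3)/pDIA17. NADH formation at 340 nm, 30 °C, 0.2 mM IMP, 0.4 mM NAD⁺, 0.2 mM MgATP, 2 mM MgCl₂. Buffer: ec Tris-HCl 50 mM pH 9, KCl 100 mM; pa Tris-HCl 50 mM pH 8, KCl 100 mM. Compound 50 μM; % inhibition relative to uninhibited enzyme.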
With `CC(C)(NC(=O)Nc1ccc(Cl)c([N+](=O)[O-])c1)c1cccc(-c2c[nH]cn2)c1` the inhibition was 99%.

Target: T1, Inosine-5'-monophosphate dehydrogenase (Pseudomonas aeruginosa (strain ATCC 15692 / DSM 22644 / CIP 104116 / JCM14847 / LMG 12228 / 1C / PRS 101 / PAO1)) (UniProt Q9HXM5)
T1 sequence (whole entry): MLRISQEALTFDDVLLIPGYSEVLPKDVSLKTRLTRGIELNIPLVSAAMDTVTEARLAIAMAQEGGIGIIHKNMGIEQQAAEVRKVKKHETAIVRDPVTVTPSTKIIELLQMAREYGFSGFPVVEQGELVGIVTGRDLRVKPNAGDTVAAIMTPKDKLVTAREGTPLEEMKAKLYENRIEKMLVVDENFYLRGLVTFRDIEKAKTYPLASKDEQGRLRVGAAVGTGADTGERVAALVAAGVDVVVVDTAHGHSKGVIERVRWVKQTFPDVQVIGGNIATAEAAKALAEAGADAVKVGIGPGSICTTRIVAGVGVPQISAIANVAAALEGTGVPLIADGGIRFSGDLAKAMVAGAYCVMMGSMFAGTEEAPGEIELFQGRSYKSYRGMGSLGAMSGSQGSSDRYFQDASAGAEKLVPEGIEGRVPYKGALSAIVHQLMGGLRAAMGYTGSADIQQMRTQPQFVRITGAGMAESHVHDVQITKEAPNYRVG
Test: Non-competitive inhibition of Pseudomonas aeruginosa IMPDH by Lineweaver-Burk plot analysis
Conditions: not given
Outline: (§2)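 Steady-state kinetics of P. aeruginosa ΔBateman IMPDH: initial rates (NADH at 340 nm, 30 °C, Tris-HCl 50 mM pH 8, KCl 100 mM) measured across variable IMP at saturating 2 mM NAD⁺, without or with several inhibitor concentrations; data from at least three experiments fitted to Michaelis–Menten and shown as Lineweaver-Burk plots.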
For `CC(C)(NC(=O)Nc1ccc(Cl)c([N+](=O)[O-])c1)c1cccc(-c2c[nH]cn2)c1`, the inhibition was “Active”.

Test system: not listed separately
Test: Metabolic stability in mouse liver microsomes assessed as recovery in presence of NADPH measured after 120 mins
Format: ADME, Microsome
Conditions: read-out: Drug recovery
Molecule `CC(C)(NC(=O)Nc1ccc(Cl)c([N+](=O)[O-])c1)c1cccc(-c2c[nH]cn2)c1` has a remaining at 2 h of over 95%.

Target: T2, Inosine-5'-monophosphate dehydrogenase (Escherichia coli K-12) (UniProt P0ADG7)
T2 sequence (whole entry): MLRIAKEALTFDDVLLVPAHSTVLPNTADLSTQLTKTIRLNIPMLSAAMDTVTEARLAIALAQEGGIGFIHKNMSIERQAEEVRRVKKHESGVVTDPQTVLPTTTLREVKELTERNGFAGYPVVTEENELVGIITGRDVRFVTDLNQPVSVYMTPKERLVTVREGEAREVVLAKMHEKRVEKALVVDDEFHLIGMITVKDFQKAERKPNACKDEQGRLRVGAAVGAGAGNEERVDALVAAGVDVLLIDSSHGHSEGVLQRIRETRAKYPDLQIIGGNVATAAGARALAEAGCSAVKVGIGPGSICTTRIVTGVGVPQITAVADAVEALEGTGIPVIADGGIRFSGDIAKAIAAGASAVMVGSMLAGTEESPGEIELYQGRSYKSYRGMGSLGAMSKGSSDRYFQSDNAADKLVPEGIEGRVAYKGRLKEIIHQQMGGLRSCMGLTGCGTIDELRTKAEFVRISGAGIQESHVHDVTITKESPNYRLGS
Test: Inhibition of Escherichia coli IMPDH extracted form Escherichia coli BL21 (DE3)pDIA17 assessed as formation of NADH at 50 uM relative to control
Conditions: not given
Outline: (§3)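 His-tagged wild-type IMPDH (E. coli, P. aeruginosa or S. aureus) made in E. coli BL21(DE3)/pDIA17, purified by metal-affinity then gel filtration. NADH formation followed at 340 nm, 30 °C, with 0.2 mM IMP, 0.4 mM NAD⁺, 0.2 mM MgATP, 2 mM MgCl₂. Buffers: pa Tris-HCl 50 mM pH 8; ec Tris-HCl 50 mM pH 8, KCl 50 mM; sa Na₂CO₃ 50 mM pH 9.2, KCl 20 mM. Compound at 50 μM; % inhibition vs compound-free activity.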
For `CC(C)(NC(=O)Nc1ccc(Cl)c([N+](=O)[O-])c1)c1cccc(-c2c[nH]cn2)c1`, the inhibition was 88%.

Test system: not listed separately
Test: Inhibition of Pseudomonas aeruginosa IMPDH delta Bateman domain extracted form Escherichia coli BL21 (DE3)pDIA17 assessed as formation of NADH
Conditions: read-out: I50
Outline: (§4)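 Bateman-domain-deleted IMPDH (E. coli or P. aeruginosa) from E. coli BL21(DE3)/pDIA17; NADH at 340 nm, 30 °C, 0.2 mM IMP, 0.4 mM NAD⁺, 0.2 mM MgATP, 2 mM MgCl₂; buffers as per variant (ec Tris-HCl pH 9/KCl 100 mM; pa Tris-HCl pH 8/KCl 100 mM). I50 by dose-response logistic fit, at least three experiments.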
In the case of `CC(C)(NC(=O)Nc1ccc(Cl)c([N+](=O)[O-])c1)c1cccc(-c2c[nH]cn2)c1`, the IC50 is reported as 150 nM.

Test system: Staphylococcus aureus
Test: Inhibition of Staphylococcus aureus IMPDH extracted form Escherichia coli BL21 (DE3)pDIA17 assessed as formation of NADH at 50 uM relative to control
Conditions: not given
Outline: as §3
With `CC(C)(NC(=O)Nc1ccc(Cl)c([N+](=O)[O-])c1)c1cccc(-c2c[nH]cn2)c1` the inhibition was 89%.

Test system: not listed separately
Test: Inhibition of Escherichia coli IMPDH delta Bateman domain extracted form Escherichia coli BL21 (DE3)pDIA17 assessed as formation of NADH
Conditions: read-out: I50
Outline: as §4
`CC(C)(NC(=O)Nc1ccc(Cl)c([N+](=O)[O-])c1)c1cccc(-c2c[nH]cn2)c1` showed an IC50 of 4260 nM.

Target: T1, Inosine-5'-monophosphate dehydrogenase (Pseudomonas aeruginosa (strain ATCC 15692 / DSM 22644 / CIP 104116 / JCM14847 / LMG 12228 / 1C / PRS 101 / PAO1))
Test: Non-competitive inhibition of Pseudomonas aeruginosa IMPDH in presence of 2 mM NAD+ by Michaelis-Menten equation
Conditions: not given
Outline: as §2
In the case of `CC(C)(NC(=O)Nc1ccc(Cl)c([N+](=O)[O-])c1)c1cccc(-c2c[nH]cn2)c1`, the inhibition is reported as “Active”.

Test system: not listed separately
Test: Metabolic stability in mouse liver microsomes assessed as recovery in absence of NADPH measured after 120 mins
Format: ADME, Microsome
Conditions: read-out: Drug recovery
With `CC(C)(NC(=O)Nc1ccc(Cl)c([N+](=O)[O-])c1)c1cccc(-c2c[nH]cn2)c1` the remaining at 2 h was over 95%.

Target: not listed separately
Test: Inhibition of Pseudomonas aeruginosa IMPDH delta Bateman domain in presence of detergent by detergent-sensitive enzyme-inhibition assay
Conditions: not given
Outline: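 P. aeruginosa ΔBateman IMPDH dose-response run under reference conditions (0.2 mM IMP, 0.4 mM NAD⁺, 0.2 mM MgATP, 2 mM MgCl₂; Tris-HCl 50 mM pH 8, KCl 100 mM; 30 °C, NADH at 340 nm) with 0.01 % Triton X-100 included, to exclude colloidal aggregation; I50 from logistic fit.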
For `CC(C)(NC(=O)Nc1ccc(Cl)c([N+](=O)[O-])c1)c1cccc(-c2c[nH]cn2)c1`, the IC50 was 140 nM.

Test system: Escherichia coli
Test: Inhibition of Escherichia coli IMPDH delta Bateman domain extracted form Escherichia coli BL21 (DE3)pDIA17 assessed as formation of NADH at 50 uM relative to control
Conditions: not given
Outline: as §1
In the case of `CC(C)(NC(=O)Nc1ccc(Cl)c([N+](=O)[O-])c1)c1cccc(-c2c[nH]cn2)c1`, the inhibition is reported as 90%.

Test system: not listed separately
Test: Inhibition of Pseudomonas aeruginosa IMPDH delta Bateman domain in absence of detergent
Conditions: not given
Outline: as §4
Work on `CC(C)(NC(=O)Nc1ccc(Cl)c([N+](=O)[O-])c1)c1cccc(-c2c[nH]cn2)c1` yielded an IC50 of 150 nM.

Test system: Caco-2
Test: Cytotoxicity against human Caco-2 cells assessed as cell viability at 1 uM measured after 72 hrs by Alamar blue assay
Format: toxicity, cell-based
Conditions: caco-2, 72 h
Outline: (§5)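 Confluent Caco-2 monolayers (seeded 1.10⁵ cells/cm², 48 h growth; DMEM 25 mM glucose, 10 % FBS, NEAA, 37 °C, 5 % CO₂) exposed 72 h; vehicle 0.1 % DMSO, 0.2 % Triton X-100 as cytotoxic control. Rinsed with PBS, 5 % Alamar Blue in FBS-free medium 30 min at 37 °C; resorufin fluorescence (ex 530/em 570 nm) relative to DMSO. Mean ± SEM, three independent experiments.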
For `CC(C)(NC(=O)Nc1ccc(Cl)c([N+](=O)[O-])c1)c1cccc(-c2c[nH]cn2)c1`, the Activity was “Non-toxic”.

Target: T1, Inosine-5'-monophosphate dehydrogenase (Pseudomonas aeruginosa (strain ATCC 15692 / DSM 22644 / CIP 104116 / JCM14847 / LMG 12228 / 1C / PRS 101 / PAO1))
Test: Inhibition of Pseudomonas aeruginosa IMPDH extracted form Escherichia coli BL21 (DE3)pDIA17 assessed as formation of NADH at 50 uM relative to control
Conditions: not given
Outline: as §3
For `CC(C)(NC(=O)Nc1ccc(Cl)c([N+](=O)[O-])c1)c1cccc(-c2c[nH]cn2)c1`, the inhibition was 99%.

Test system: Caco-2
Test: Cytotoxicity against human Caco-2 cells assessed as cell viability at 10 uM measured after 72 hrs by Alamar blue assay
Format: toxicity, cell-based
Conditions: caco-2, 72 h
Outline: as §5
With `CC(C)(NC(=O)Nc1ccc(Cl)c([N+](=O)[O-])c1)c1cccc(-c2c[nH]cn2)c1` the Activity was “Non-toxic”.

Target: Inosine-5'-monophosphate dehydrogenase 2 (Homo sapiens) (UniProt P12268)
Sequence (P12268 2-514 limits assumed): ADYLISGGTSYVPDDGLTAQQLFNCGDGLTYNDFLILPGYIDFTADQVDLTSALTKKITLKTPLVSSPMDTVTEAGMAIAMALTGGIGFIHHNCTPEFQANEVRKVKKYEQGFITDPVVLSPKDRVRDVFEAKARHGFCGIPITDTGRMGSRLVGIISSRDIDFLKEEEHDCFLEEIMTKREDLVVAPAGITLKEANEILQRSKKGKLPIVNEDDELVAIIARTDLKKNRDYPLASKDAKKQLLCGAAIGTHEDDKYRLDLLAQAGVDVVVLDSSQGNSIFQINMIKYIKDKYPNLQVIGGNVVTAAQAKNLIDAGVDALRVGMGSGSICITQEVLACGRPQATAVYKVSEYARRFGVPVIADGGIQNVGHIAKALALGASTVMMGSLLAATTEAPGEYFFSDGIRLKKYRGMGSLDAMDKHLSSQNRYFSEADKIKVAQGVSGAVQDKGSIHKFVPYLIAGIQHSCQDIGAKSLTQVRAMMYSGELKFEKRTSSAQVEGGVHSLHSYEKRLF
Test: Inhibition of human IMPDH2 extracted form Escherichia coli BL21 (DE3)pDIA17 assessed as formation of NADH at 50 uM
Conditions: not given
In the case of `CC(C)(NC(=O)Nc1ccc(Cl)c([N+](=O)[O-])c1)c1cccc(-c2c[nH]cn2)c1`, the inhibition is reported as “inactive”.

Test system: Mycobacterium tuberculosis
Test: Inhibition of Mycobacterium tuberculosis TMP kinase using 0.05 dTMP and 0.5 mM MgATP by measuring NADH consumption at 20 uM by coupled spectrophotometric assay
Conditions: not given
Outline: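 Recombinant M. tuberculosis TMP kinase; activity at 30 °C by NADH consumption at 340 nm in a pyruvate kinase/lactate dehydrogenase/nucleoside diphosphate kinase coupled assay (2 units each). Medium: 50 mM Tris-HCl pH 7.4, 50 mM KCl, 2 mM MgCl2, 0.2 mM NADH, 1 mM phosphoenolpyruvate. ATP held at 0.5 mM and dTMP at 0.05 mM; compound at 20 μM.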
In the case of `CC(C)(NC(=O)Nc1ccc(Cl)c([N+](=O)[O-])c1)c1cccc(-c2c[nH]cn2)c1`, the inhibition is reported as “inactive”.

Test system: Staphylococcus aureus
Test: Antibacterial activity against methicillin-resistant Staphylococcus aureus ATCC 43300 assessed as growth inhibition at 32 ug/ml relative to control
Format: functional
Conditions: not given
`CC(C)(NC(=O)Nc1ccc(Cl)c([N+](=O)[O-])c1)c1cccc(-c2c[nH]cn2)c1` gave an inhibition at 32 µg/mL of 79.3%.

Target: T3, Inosine-5'-monophosphate dehydrogenase (Pseudomonas aeruginosa (strain ATCC 15692 / DSM 22644 / CIP 104116 / JCM14847 / LMG 12228 / 1C / PRS 101 / PAO1), UniProt Q9HXM5)
T3 sequence (Q9HXM5 whole entry): T1 sequence (whole entry)
Test: Inhibition of Pseudomonas aeruginosa IMPDH extracted form Escherichia coli BL21 (DE3)pDIA17 assessed as formation of NADH
Conditions: read-out: I50
Molecule `CC(C)(NC(=O)Nc1ccc(Cl)c([N+](=O)[O-])c1)c1cccc(-c2c[nH]cn2)c1` has an IC50 of 100 nM.
